Data set [1] concerns Trichomonas vaginalis. As to the kind of experiment: Antimicrobial activity against Trichomonas vaginalis infected in po dosed mouse relative to metronidazole. The format is functional. The gist of the method:
(§1)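 Mice infected subcutaneously, then dosed orally. Vehicle depended on compound: suspension in aqueous 0.75% sodium carboxymethylcellulose, DMF-H₂O, DMF-phosphate buffer pH 7.38, or water. ED₅₀ determined, with metronidazole run in parallel. The relative value is ED₅₀ (test) / ED₅₀ (metronidazole).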

In data set [2] the test system is Mycoplasmoides gallisepticum. In words: Antimicrobial activity against Mycoplasma gallisepticum S6 Weybridge by broth dilution method. The class given is functional. A general note: Dilution methods test growth across graded concentrations, often in twofold steps.
The nature of data set [3]: Therapeutic index, ratio of LD50 for po dosed mouse to ED50 for Trichomonas vaginalis infected in po dosed mouse. The conditions noted are these: in vivo, read-out: Ratio LD50/ED50. The format is organism-based. The gist of the method:
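Ratio of two mouse values, both dosed orally. The LD50 comes from acute toxicity, with compounds suspended in aqueous 0.5% Methocel 90-HG. The ED50 comes from subcutaneous T. vaginalis infection treated orally. The ED50 vehicle varied by compound: suspension in aqueous 0.75% sodium carboxymethylcellulose, DMF-H2O, DMF-phosphate buffer pH 7.38, or H2O.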

A short description of data set [4]: Acute toxicity in po dosed mouse. The class given is organism-based. To be noted: in vivo. The gist of the method:
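Acute toxicity in mice by the oral route. Compounds were given as suspensions in aqueous 0.5% Methocel 90-HG.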

Data set [5] relates to Streptococcus pyogenes. As to the kind of experiment: Antimicrobial activity against Streptococcus pyogenes C 203 by microtitre method. The format is functional.
The test system of data set [6] is Trichomonas vaginalis. As to the kind of experiment: Antimicrobial activity against Trichomonas vaginalis by broth dilution method. The class given is functional.
Data set [7] deals with Clostridium perfringens. In words: Antimicrobial activity against Clostridium perfringens ISS 30543 by broth dilution method. The format is functional.
Data set [8] has as its system Staphylococcus aureus. As to the kind of experiment: Antimicrobial activity against Staphylococcus aureus Tour by microtitre method. The format is functional.
Data set [9] has as its system Trichomonas vaginalis. In words: Antimicrobial activity against Trichomonas vaginalis infected in po dosed mouse. The format is functional. In short, it runs like this:
as §1

The subject of data set [10] is Mus musculus. In words: Toxicity in CF1 mouse assessed as reduction in heart rate at 10 to 600 mg/kg, po by Irwin test. Also noted: dose 10-600 mg/kg, route oral. The conditions noted are these: in vivo. The format is organism-based. The gist of the method:
(§2)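 Irwin observational method in male CF1 mice (19–22 g). Oral dosing of a suspension in 0.5% Methocel 90-HG at 10 mL/kg, up to 600 mg/kg; controls received saline. Directly observable behavioural and autonomic changes were scored, with the threshold dose for onset recorded.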

Data set [11] deals with Mus musculus. As to the kind of experiment: Toxicity in CF1 mouse assessed as ataxia at 10 to 600 mg/kg, po by Irwin test. The class given is organism-based. Details: dose 10-600 mg/kg, route oral. To be noted: in vivo. The gist of the method: as §2
For data set [12], the system named is Mus musculus. As to the kind of experiment: Toxicity in CF1 mouse assessed as reduction in curiosity at 10 to 600 mg/kg, po by Irwin test. The format is organism-based. Also noted: dose 10-600 mg/kg, route oral. The conditions noted are these: in vivo. In short, it runs like this: as §2
For data set [13], the system named is Mus musculus. As to the kind of experiment: Toxicity in CF1 mouse assessed as reduction in opening of eyelid at 10 to 600 mg/kg, po by Irwin test. The class given is organism-based. The conditions noted are these: in vivo. Also noted: dose 10-600 mg/kg, route oral. In short, it runs like this:
as §2

Data set [14] relates to Mus musculus. In words: Toxicity in CF1 mouse assessed as cyanosis at 10 to 600 mg/kg, po by Irwin test. The class given is organism-based. Also noted: dose 10-600 mg/kg, route oral. To be noted: in vivo. The gist of the method: as §2
The test system of data set [15] is Mus musculus. In words: Toxicity in CF1 mouse assessed as change in sleeping time at 600 mg/kg, po administered 30 mins prior to hexobarbital sodium challenge relative to vehicle-treated control. The format is organism-based. Details: dose 600 mg/kg, route oral. The conditions noted are these: in vivo, 0.5 h. The gist of the method:
(§3)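 Male CF1 mice (19–22 g), groups of 30, given oral doses as a 0.5% Methocel 90-HG suspension at 10 mL/kg; saline controls (90 animals). Hexobarbital sodium 75 mg/kg ip given 30 min later, at 25–26 °C. Sleeping time given as mean ± SE and as % change vs controls; Dunnett's t test.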

Data set [16] relates to Mus musculus. In words: Toxicity in CF1 mouse assessed as reduction in spontaneous activity at 10 to 600 mg/kg, po by Irwin test. The class given is organism-based. The conditions noted are these: in vivo. Also noted: dose 10-600 mg/kg, route oral. The gist of the method: as §2
Data set [17] has as its system Mus musculus. As to the kind of experiment: Inhibition of strychine sulfate/pentetrazole-induced death in CF1 mouse at 300 to 600 mg/kg, po administered 60 mins prior to strychine sulfate/pentetrazole challenge. The class given is functional, organism-based.
For data set [18], the system named is Mus musculus. As to the kind of experiment: Toxicity in CF1 mouse assessed as reduction in respiratory rate at 10 to 600 mg/kg, po by Irwin test. Details: dose 10-600 mg/kg, route oral. The class given is organism-based. To be noted: in vivo. In short, it runs like this:
as §2

Data set [19] relates to Mus musculus. In words: Toxicity in CF1 mouse assessed as reduction in body tone at 10 to 600 mg/kg, po by Irwin test. The conditions noted are these: in vivo. The class given is organism-based. Also noted: dose 10-600 mg/kg, route oral. The gist of the method: as §2
Data set [20] relates to Mus musculus. In words: Toxicity in CF1 mouse assessed as change in sleeping time at 300 mg/kg, po administered 30 mins prior to hexobarbital sodium challenge relative to vehicle-treated control. The class given is organism-based. Also noted: dose 300 mg/kg, route oral. To be noted: in vivo, 0.5 h. In short, it runs like this:
as §3

The test system of data set [21] is Mus musculus. As to the kind of experiment: Toxicity in CF1 mouse assessed as flaccid paralysis at 600 mg/kg, po by Irwin test. The class given is organism-based. The conditions noted are these: in vivo. Details: dose 600 mg/kg, route oral. In short, it runs like this:
as §2

The test system of data set [22] is Mus musculus. As to the kind of experiment: Toxicity in CF1 mouse assessed as change in sleeping time at 1 mg/kg, po administered 30 mins prior to hexobarbital sodium challenge relative to vehicle-treated control. The format is organism-based. Details: dose 1 mg/kg, route oral. The conditions noted are these: in vivo, 0.5 h.

≈ marks a conversion by molar mass, not a printed value. Calls of active or inactive are those of the source. A value given as a limit tells only on which side of the number the result lay.

Consider `Cn1c(C(C)(C)OC(=O)NN)cnc1[N+](=O)[O-]`, for which the “Ratio ED50” value in [1] is given as 0.33. Besides, the MIC in data set [2] was 25 µg/mL (≈ 103 µM); in [5] it was 100 µg/mL (≈ 411 µM); in data set [6] it was 100 µg/mL (≈ 411 µM); in [7], 3.1 µg/mL (≈ 12.7 µM); in [8], > 100 µg/mL. The selectivity ratio in [3] turned out to be 141. Besides, the LD50 in data set [4] came out at 660 mg/kg. The molecule further displayed an ED50 in [9] of 4.67 mg/kg.

For the molecule `Cn1c(C(C)(C)O)cnc1[N+](=O)[O-]`, the “Ratio ED50” value in data set [1] is listed as 0.28. Besides, the MIC in [2] is 40 µg/mL (≈ 216 µM); in data set [5], > 300 µg/mL; in [6], 25 µg/mL (≈ 135 µM); in data set [7], 25 µg/mL (≈ 135 µM); in [8] it was 100 µg/mL (≈ 540 µM). Further, the selectivity ratio in data set [3] was 423. The molecule also registered an ED50 in data set [9] of 1.65 mg/kg.

With `COC(C)(C)c1cnc([N+](=O)[O-])n1C`, in [1], the “Ratio ED50” value was determined as 0.81. Further, the MIC is > 100 µg/mL in [2]; > 100 µg/mL in data set [5]; 5 µg/mL (≈ 25.1 µM) in data set [6]; 5 µg/mL (≈ 25.1 µM) in data set [7]; > 100 µg/mL in [8]. For the same molecule, the selectivity ratio in data set [3] was 99. In data set [4], this molecule yielded an LD50 of 805 mg/kg. In addition, the ED50 in data set [9] was found to be 8.12 mg/kg.

For the molecule `Cn1c(C(C)(C)OC(=O)Nc2ccccc2)cnc1[N+](=O)[O-]`, in data set [1], the “Ratio ED50” value is on record as 2.88. For the same molecule, the MIC in data set [2] is 25 µg/mL (≈ 82.2 µM); in data set [5], > 100 µg/mL; in [6], 100 µg/mL (≈ 329 µM); in data set [7], 3.1 µg/mL (≈ 10.2 µM); in data set [8] it was > 100 µg/mL. Moreover, the ED50 in data set [9] turned out to be 28.8 mg/kg.

As to `Cc1ncc([N+](=O)[O-])n1CCO` [METRONIDAZOLE], the Activity entry in [10] is listed as “Toxic”; in [11], “Toxic”; in data set [12] it was “Toxic”; in data set [13], “Toxic”; in data set [14], “Toxic”; in data set [15] it was 55.9%. Besides, the Activity entry is “Toxic” in data set [16]; “Toxic” in [18]; “Toxic” in [19]; 29.2% in [20]; “Toxic” in data set [21]. The MIC in data set [2] was > 300 µg/mL; in data set [5] it was > 300 µg/mL; in data set [6], 5 µg/mL (≈ 29.2 µM); in data set [7], 0.6 µg/mL (≈ 3.51 µM); in data set [8], > 300 µg/mL. Besides, the selectivity ratio in data set [3] came out at 658. In data set [17], the inhibition result was “Active”.

As for `CC(CO)c1cnc([N+](=O)[O-])n1C` (centres undefined), in data set [1], the “Ratio ED50” value was >0.7. Further, the MIC in [2] turned out to be 50 µg/mL (≈ 270 µM); in data set [5], 200 µg/mL (≈ 1080 µM); in data set [6], 25 µg/mL (≈ 135 µM); in data set [7] it was 0.8 µg/mL (≈ 4.32 µM); in data set [8] it was 25 µg/mL (≈ 135 µM). In [9], the ED50 was > 10 mg/kg.

For `CN(C)CCCN1c2ccccc2Sc2ccc(Cl)cc21.Cl` [CHLORPROMAZINE HYDROCHLORIDE], in data set [22], the Activity is 57.7%.

As a reminder, the MIC is the lowest concentration that inhibits growth of the organism. Higher therefore signals weaker potency. Broadly, the LD50 is the dose at which mortality reaches 50%. High values mean a less toxic substance, low ones a more toxic substance. What is called ED50 is the dose at which the effect has come halfway, by size or by number of responders. Read a high ED50 as a need for a large dose.

These data come from ChEMBL document CHEMBL3271964, “Synthesis and biological activity of new 2-nitroimidazole derivatives” (J Med Chem, 1978).
